Source: ChEMBL document CHEMBL1275452, “Epidemiological cutoffs and cross-resistance to azole drugs in Aspergillus fumigatus” (2008)
Converted amounts (≈) assume the structure as drawn.

Tests used:
Assay type in all cases: functional
[1] = tested on: Aspergillus fumigatus; experiment: Antimicrobial activity against azole-resistant Aspergillus fumigatus harboring M220V, M220K, M220T and M220I mutation in cyp51A gene after 48 hrs by microdilution method
How it was run: (§1)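 EUCAST broth microdilution in RPMI 1640 supplemented to 2% glucose. Inoculum 2 × 105 to 5 × 10^5 CFU/ml, spores counted in a hematocytometer. MIC read at 48 h as the concentration giving complete inhibition of visual growth. Strains with itraconazole MICs of ≥8 mg/liter were tested at least twice on different days (2 to 11 times). Values are geometric means of MICs. QC strain ATCC 204305 was included.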

[2] = tested on: Aspergillus fumigatus; experiment: Antimicrobial activity against azole-susceptible Aspergillus fumigatus after 48 hrs by microdilution method
How it was run: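 EUCAST broth microdilution on clinical isolates, RPMI 1640 with glucose to 2%. Inoculum 2 × 105 to 5 × 10^5 CFU/ml, counted as spores in a hematocytometer. MIC read at 48 h as the lowest concentration giving complete inhibition of visual growth. Strains with itraconazole MIC ≤1 mg/liter tested once, some at least twice. Values summarised as geometric means; QC strain ATCC 204305 run alongside.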

[3] = tested on: Aspergillus fumigatus; experiment: Antimicrobial activity against azole-resistant Aspergillus fumigatus harboring Tandem repeat-L98H (TR) mutation in cyp51A gene after 48 hrs by microdilution method; how it was run: as §1
[4] = tested on: Aspergillus fumigatus; experiment: Antimicrobial activity against azole-resistant Aspergillus fumigatus harboring G54V, G54E, G54R and G54W mutation in cyp51A gene after 48 hrs by microdilution method; how it was run: as §1

## CCC(C)n1ncn(-c2ccc(N3CCN(c4ccc(OCC5COC(Cn6cncn6)(c6ccc(Cl)cc6Cl)O5)cc4)CC3)cc2)c1=O (stereo not given) [ITRACONAZOLE]
[1]
  MIC: 16 µg/mL (≈ 22.7 µM)
[2]
  MIC: 0.32 µg/mL (≈ 0.453 µM)
  MIC90: 0.5 µg/mL (≈ 0.709 µM)
[3]
  MIC: 16 µg/mL (≈ 22.7 µM)
[4]
  MIC: 16 µg/mL (≈ 22.7 µM)

## CC[C@@H]([C@H](C)O)n1ncn(-c2ccc(N3CCN(c4ccc(OC[C@@H]5CO[C@@](Cn6cncn6)(c6ccc(F)cc6F)C5)cc4)CC3)cc2)c1=O [POSACONAZOLE]
[1]
  MIC: 0.65 µg/mL (≈ 0.928 µM)
[2]
  MIC: 0.08 µg/mL (≈ 0.114 µM)
  MIC90: 0.125 µg/mL (≈ 0.178 µM)
[3]
  MIC: 0.68 µg/mL (≈ 0.97 µM)
[4]
  MIC: 1.6 µg/mL (≈ 2.28 µM)

## C[C@@H](c1nc(-c2ccc(C#N)cc2)cs1)[C@](O)(Cn1cncn1)c1ccc(F)cc1F [RAVUCONAZOLE]
[1]
  MIC: 1.85 µg/mL (≈ 4.23 µM)
[2]
  MIC: 0.6 µg/mL (≈ 1.37 µM)
  MIC90: 1 µg/mL (≈ 2.29 µM)
[3]
  MIC: 6.8 µg/mL (≈ 15.5 µM)
[4]
  MIC: 0.32 µg/mL (≈ 0.731 µM)

## C[C@@H](c1ncncc1F)[C@](O)(Cn1cncn1)c1ccc(F)cc1F [VORICONAZOLE]
[1]
  MIC: 1 µg/mL (≈ 2.86 µM)
[2]
  MIC: 0.53 µg/mL (≈ 1.52 µM)
  MIC90: 1 µg/mL (≈ 2.86 µM)
[3]
  MIC: 3.7 µg/mL (≈ 10.6 µM)
[4]
  MIC: 0.42 µg/mL (≈ 1.2 µM)
